The source made the active and inactive calls. No cut-off for these calls is given here.
Tests used:
Rattus norvegicus [1] = experiment: Time to peak effect in Rats was evaluated by Maximal electroshock seizure (MES) test in hours by oral administration; type: functional
Procedure, shortened: (§1)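 Oral dosing in 30% PEG 400: phase IV in mice (0.01 mL/g), phase VI in Sprague-Dawley rats (0.004 mL/g). ED50/TD50 found as in phase II, at the stated time of peak effect. MES current 50 mA in mice, 150 mA in rats. PTZ sc 85 mg/kg in mice, 70 mg/kg in rats. Toxicity by rotorod in mice; positional sense, gait and stance in rats. PI = TD50/ED50.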

Rattus norvegicus [2] = experiment: Median Effective dose was evaluated by Subcutaneous pentylenetetrazole seizure test in Rats by oral administration up to 800 mg/kg;d= no protection; type: functional, organism-based; design: dose 800 mg/kg; procedure, shortened: as §1
Mus musculus [3] = experiment: Time to peak effect in mice was evaluated by Maximal electroshock seizure (MES) test in hours by oral administration; type: functional; procedure, shortened: as §1
Mus musculus [4] = organism: Mus musculus; experiment: Median hypnotic dose was evaluated by loss of righting reflex; type: functional
Rattus norvegicus [5] = experiment: Time to peak effect in Rats was evaluated by Neurologic toxicity (rotarod test) in hours by oral administration; type: functional
Mus musculus [6] = experiment: Median Effective dose was evaluated by Maximal electroshock seizure (MES) test in mice by oral administration; type: functional
Mus musculus [7] = experiment: Time to peak effect in mice was evaluated by Subcutaneous pentylenetetrazole seizure test in hours by oral administration; type: functional; procedure, shortened: as §1
Mus musculus [8] = experiment: Median lethal dose was evaluated by mortality after 24 hr through ip injection administration; type: functional
Procedure, shortened: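 Mice were dosed ip in 30% PEG 400. Mortality was scored 24 h after injection in groups of eight. The 24-h LD₅₀ was derived as for the ED₅₀/TD₅₀, with 95% confidence intervals.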

Rattus norvegicus [9] = experiment: Time to peak effect in Rats was evaluated by Subcutaneous pentylenetetrazole seizure test in hours by oral administration; type: functional; procedure, shortened: as §1
Rattus norvegicus [10] = experiment: […] was evaluated by […] by oral administration up to 3000 mg/kg; type: functional, organism-based; design: dose 3000 mg/kg
Mus musculus [11] = experiment: Inhibition of seizures induced in mice by a convulsant dose of strychnine through ip administration; f=No protection up to 100 mg/kg; type: functional, organism-based; design: dose 100 mg/kg
Procedure, shortened: (§2)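 Convulsant (bicuculline, picrotoxin, strychnine or PTZ) given at CD97 as a 0.5% solution. Observed 30 min (45 min for picrotoxin). PI uses ip mouse TD50.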

Mus musculus [12] = organism: Mus musculus; experiment: Time to peak toxicity was evaluated by Maximal electroshock seizure test in hours; type: functional
Mus musculus [13] = experiment: Time to peak effect in mice was evaluated by Neurologic toxicity (rotarod test) in hours by oral administration; type: functional
Procedure, shortened: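 Oral dosing in mice in 30% PEG 400 (0.01 mL/g). Neurologic deficit was scored by the rotorod ataxia test, and the time of peak effect was given in hours.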

Mus musculus [14] = experiment: Inhibition of picrotoxin-induced seizures in mice by ip administration at 55-100 mg/kg (g= Maximum 62.5% protection); type: functional, organism-based
Procedure, shortened: (§3)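 Phase V differentiation in mice: test drug given ip at time of peak therapeutic effect, then the CD₉₇ of each convulsant (picrotoxin, bicuculline, strychnine) given ip as a 0.5% solution; observation 30 min for bicuculline and strychnine, 45 min for picrotoxin. Drug in 30% PEG 400, 0.01 mL/g. ED₅₀ with 95% confidence intervals from ≥3 points in the 10-90% protection range, groups of 6-12 mice.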

Mus musculus [15] = experiment: […] was evaluated by Neurologic toxicity (rotarod test) in mice by oral administration; type: functional; procedure, shortened: as §1
Mus musculus [16] = experiment: Median effective dose was evaluated by subcutaneous pentylenetetrazole seizure test through up to 300 mg/kg; g=no protection up to 33 mg/kg; type: functional, organism-based
Mus musculus [17] = experiment: Inhibition of seizures induced in mice by a convulsant dose of up to 100 mg/kg; type: functional, organism-based; design: dose 100 mg/kg; procedure, shortened: as §2
Rattus norvegicus [18] = experiment: Median Effective dose was evaluated by Maximal electroshock seizure (MES) test in Rats by oral administration; type: functional
Mus musculus [19] = organism: Mus musculus; experiment: Time to peak activity was evaluated by Maximal electroshock seizure test in hours; type: functional
Mus musculus [20] = experiment: Median Effective dose was evaluated by Subcutaneous pentylenetetrazole seizure test in mice by oral administration; c=No protection up to 300 mg/kg; type: functional, organism-based; design: dose 300 mg/kg; procedure, shortened: as §1
Mus musculus [21] = experiment: Inhibition of seizures induced in mice by a convulsant dose of strychnine through ip administration; type: functional; procedure, shortened: as §3
Mus musculus [22] = experiment: Inhibition of seizures induced in mice by a convulsant dose of bicuculline through ip administration; type: functional; procedure, shortened: as §3
Mus musculus [23] = experiment: Median Effective dose was evaluated by Subcutaneous pentylenetetrazole seizure test in mice by oral administration; type: functional
Mus musculus [24] = experiment: Median effective dose was evaluated by subcutaneous pentylenetetrazole seizure test through intraperitoneal administration; type: functional
Procedure, shortened: (§4)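 Phase II in mice, ip dosing in 30% PEG 400. Groups of 6-12 mice per dose until at least three points fall in 10-90% protection. […] MES: 50 mA, 0.2 s corneal. scMet: pentylenetetrazol 85 mg/kg sc.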

Rattus norvegicus [25] = experiment: Median Effective dose was evaluated by Subcutaneous pentylenetetrazole seizure test in Rats by oral administration; type: functional
Mus musculus [26] = experiment: Anti-seizure activity was evaluated by Neurologic toxicity (rotarod test) at dose 600 mg/kg after 0.5 hours; + denotes neurotoxicity; type: functional, organism-based; design: dose 600 mg/kg
Procedure, shortened: (§5)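 Phase I neurotoxicity in mice by rotorod ataxia test. Compound given ip at 30, 100, 300 or 600 mg/kg in 30% PEG 400, read 0.5 h and 4 h after. Scored ++++ to + for toxicity at 30 to 600 mg/kg; - means no toxicity.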

Mus musculus [27] = experiment: Median toxic dose was evaluated by […] through intraperitoneal administration; type: functional
Mus musculus [28] = experiment: Anti-seizure activity was evaluated by Subcutaneous pentylenetetrazole seizure test at dose 600 mg/kg after 0.5 hours; + denotes neurotoxicity; type: functional, organism-based; design: dose 600 mg/kg
Procedure, shortened: (§6)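 Phase I screen in mice: ip dosing at 30, 100, 300 and 600 mg/kg in 30% PEG 400, read 0.5 h and 4 h after. Pentylenetetrazol given sc at CD97 (85 mg/kg). Protection means no clonic spasm of at least 5 s over 30 min. Scored ++++ to + for 30 to 600 mg/kg.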

Mus musculus [29] = experiment: Anti-seizure activity was evaluated by Subcutaneous pentylenetetrazole seizure test at dose 100 mg/kg after 4.0 hours; +++ denotes antiseizure activity; type: functional, organism-based; design: dose 100 mg/kg; procedure, shortened: as §6
Rattus norvegicus [30] = organism: Rattus norvegicus; experiment: Protective index (TD50/ED50) was determined against scMet induced seizure in rat.; type: functional
Procedure, shortened: (§7)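 Oral dosing in 30% PEG 400: phase IV in mice (0.01 mL/g), phase VI in Sprague-Dawley rats (0.004 mL/g). ED50/TD50 found as in phase II, at the stated time of peak effect. MES current 50 mA in mice, 150 mA in rats. Toxicity by rotorod in mice; positional sense, gait and stance in rats. PI = TD50/ED50.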

Mus musculus [31] = experiment: Median effective dose was evaluated by Maximal electroshock seizure test through intraperitoneal administration; type: functional; conditions: ip; procedure, shortened: as §4
Mus musculus [32] = experiment: Anti-seizure activity was evaluated by Maximal electroshock seizure (MES) test at dose 100 mg/kg after 0.5 hours; +++ denotes antiseizure activity; type: functional, organism-based; design: dose 100 mg/kg
Procedure, shortened: (§8)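 Phase I screen in mice: ip injection at 30, 100, 300 and 600 mg/kg in 30% PEG 400 (0.01 mL/g). Test run 0.5 h and 4 h after dosing. 60-Hz AC, 50 mA, via corneal electrodes for 0.2 s. Protection means abolition of hind-leg tonic extension. Scored ++++ to + for activity at 30 to 600 mg/kg.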

Rattus norvegicus [33] = organism: Rattus norvegicus; experiment: Protective index (TD50/ED50) was determined against MES induced seizure in rat.; type: functional; procedure, shortened: as §7
Mus musculus [34] = experiment: Anti-seizure activity was evaluated by Neurologic toxicity (rotarod test) at dose 600 mg/kg after 4.0 hours; + denotes neurotoxicity; type: functional, organism-based; design: dose 600 mg/kg; procedure, shortened: as §5
Mus musculus [35] = experiment: Anti-seizure activity was evaluated by Subcutaneous pentylenetetrazole seizure test at dose 100 mg/kg after 0.5 hours; +++ denotes antiseizure activity; type: functional, organism-based; design: dose 100 mg/kg; procedure, shortened: as §6
Mus musculus [36] = experiment: Anti-seizure activity was evaluated by Maximal electroshock seizure (MES) test at dose 300 mg/kg after 0.5 hours; ++ denotes antiseizure activity; type: functional, organism-based; design: dose 300 mg/kg; procedure, shortened: as §8
Mus musculus [37] = experiment: Anti-seizure activity was evaluated by Neurologic toxicity (rotarod test) at dose 300 mg/kg after 4.0 hours; ++ denotes antiseizure activity; type: functional, organism-based; design: dose 300 mg/kg; procedure, shortened: as §5

Row | SMILES | TPE (Rattus norvegicus [1]) | TPE (Mus musculus [3]) | HD50 (Mus musculus [4]) | TPE (Rattus norvegicus [5]) | TPE (Mus musculus [7]) | TPE (Rattus norvegicus [9]) | TPE (Mus musculus [12]) | TPE (Mus musculus [13]) | TPE (Mus musculus [19]) | ED50 (Mus musculus [24]) | Activity (Mus musculus [26]) | TD50 (Mus musculus [27]) | PI (Rattus norvegicus [30]) | ED50 (Mus musculus [31]) | PI (Rattus norvegicus [33]) | further results
1 | O=C1NC(=O)C(c2ccccc2)(c2ccccc2)N1 [PHENYTOIN] | 4 h | 2 h | 178 mg/kg | 0.5 h | 2 h | 4 h | 2 | 2 h | 2 | – | – | – | – | – | – | ED50 (Rattus norvegicus [2]): inactive; ED50 (Mus musculus [6]): 9 mg/kg; LD50 (Mus musculus [8]): 230 mg/kg; TD50 (Rattus norvegicus [10]): inactive; ED50 (Mus musculus [11]): inactive; ED50 (Mus musculus [14]): Active; TD50 (Mus musculus [15]): 87 mg/kg; ED50 (Mus musculus [16]): inactive; ED50 (Mus musculus [17]): inactive; ED50 (Rattus norvegicus [18]): 30 mg/kg; ED50 (Mus musculus [20]): inactive
2 | CCCC(CCC)C(=O)O [VALPROIC ACID] | 0.5 h | 1 h | 885 mg/kg | 1 h | 1 h | 0.5 h | 0.25 | 2 h | 0.25 | 149 mg/kg | – | – | – | – | – | ED50 (Mus musculus [21]): 387 mg/kg; ED50 (Mus musculus [22]): 360 mg/kg; ED50 (Mus musculus [23]): 388 mg/kg; ED50 (Rattus norvegicus [25]): 180 mg/kg
3 | O=C(Cc1ccc(Br)cc1)NS(=O)(=O)C(F)(F)F | – | – | – | – | – | – | 2 | – | 4 | 55 mg/kg | Antiseizure activity | 291 mg/kg | 5.3 | 23 mg/kg | 13 | Activity (Mus musculus [28]): Antiseizure activity; Activity (Mus musculus [29]): Antiseizure activity; Activity (Mus musculus [32]): Antiseizure activity; Activity (Mus musculus [34]): Antiseizure activity
4 | O=C(Cc1ccc(Cl)cc1)NS(=O)(=O)C(F)(F)F | – | – | – | – | – | – | 4 | – | 4 | 49 mg/kg | Antiseizure activity | 206 mg/kg | 4.2 | 7.6 mg/kg | 27 | Activity (Mus musculus [35]): Antiseizure activity; Activity (Mus musculus [36]): Antiseizure activity; Activity (Mus musculus [37]): Antiseizure activity

From ChEMBL document CHEMBL1129543, “Synthesis and evaluation of N-(phenylacetyl)trifluoromethanesulfonamides as anticonvulsant agents” (J Med Chem, 1996)
